# Measured values of several laboratories.
# Lines come from different studies, so protocols differ.
# BRD3 BD1: Bromodomain-containing protein 3, BD1 (BRD3, Homo sapiens, UniProt Q15059)
# KDM1A: Lysine-specific histone demethylase 1A (KDM1A, Homo sapiens, UniProt O60341)
# PDE5A: cGMP-specific 3',5'-cyclic phosphodiesterase (PDE5A, Homo sapiens, UniProt O76074)
SMILES,target,assay,setting,quantity,result
C[S+]([O-])c1ccc(-c2nc(-c3ccncc3)c(-c3ccc(F)cc3)[nH]2)cc1 (stereo not drawn),BRD3 BD1,"thermal stability, DSF",10 µM,ΔTm,1.43 °C
COc1cc2c(NC3CCN(C(C)C)CC3)nc(C3CCCCC3)nc2cc1OCCCN1CCCC1,"Histone-lysine N-methyltransferase EHMT1 (EHMT1, Homo sapiens, UniProt Q9H9B1)","thermal stability, DSF",100 µM,ΔTm,8 °C
Cc1cnc(Nc2ccc(OCCN3CCCC3)cc2)nc1Nc1cccc(S(=O)(=O)NC(C)(C)C)c1,"ATPase family AAA domain-containing protein 2B (ATAD2B, Homo sapiens, UniProt Q9ULI0)","thermal stability, DSF",10 µM,ΔTm,-0.06 °C
Cc1cc2c(cc1N1C(=O)c3cccc4c(Cl)ccc(c34)C1=O)n(C)c(=O)n2C,"Bromodomain-containing protein 3, BD2 (BRD3, Homo sapiens, UniProt Q15059)","thermal stability, DSF",10 µM,ΔTm,0.1 °C
CN1CCN(C(=O)[C@H](CCCN[C@@H]2C[C@H]2c2ccc(F)cc2)NC(=O)c2ccc(-n3ccnn3)cc2)CC1,KDM1A,"enzyme activity, inhibitor",,KI (inactivation),1.19 µM
COC(=O)[C@@H]1Cc2c([nH]c3ccccc23)[C@H](c2ccc(OC)c(OC)c2)N1C(=O)CCl,PDE5A,"enzyme activity, inhibitor, FP",50 µM,inhibition,48%
NS(=O)(=O)c1ccc(Nc2nc(-c3ccc(F)cc3)c3ccccc3n2)cc1,BRD3 BD1,"binding, competition with immobilised ligand",1 µM,remaining binding,1%
O=C(O)c1ccc(CN2CCC(CN[C@@H]3C[C@H]3c3ccccc3)CC2)cc1,KDM1A,"enzyme activity, inhibitor",,KI (inactivation),2.14 µM
Nc1ncnc2occ(-c3ccc(NC(=O)Nc4cc(C(F)(F)F)ccc4F)cc3)c12,"Cyclin-dependent kinase 15 (CDK15, Homo sapiens, UniProt Q96Q40)","cell-free assay, inhibitor",20 µM,remaining signal,1.1%
Oc1ccc(-c2nc(-c3ccncc3)c(-c3ccc(F)cc3)[nH]2)cc1,BRD3 BD1,"thermal stability, DSF",10 µM,ΔTm,0.72 °C
CC(C)(C)N1C(=O)[C@H]2Cc3c([nH]c4ccccc34)[C@H](c3cccnc3)N2C1=O,PDE5A,"enzyme activity, inhibitor, FP",50 µM,inhibition,89%
CC(=O)N[C@H](C(=O)N[C@H](C(=O)N[C@@H](Cc1ccccc1)C(=O)N[C@H](C(=O)N[C@@H](CO)C(=O)N[C@@H](Cc1c[nH]c2ccccc12)C(=O)N[C@@H](CCC(=O)O)C(=O)N[C@@H](CCC(=O)O)C(=O)N[C@@H](Cc1ccc(O)cc1)C(=O)N[C@@H](CC(C)C)C(=O)N[C@@H](CC(=O)O)C(=O)N[C@@H](Cc1c[nH]c2ccccc12)C(=O)N[C@H](C(N)=O)C(C)C)[C@@H](C)O)C(C)C)[C@@H](C)O,"Proprotein convertase subtilisin/kexin type 9 (PCSK9, Homo sapiens, UniProt Q8NBP7)","binding, SPR",,kon,260000 M⁻¹ s⁻¹
